Assay results: the M2OR odorant receptor database
Residue numbers refer to the chain shown, from its start.

What was measured:
Details in all cases: stereoisomer not certain
OR2A7 (Homo sapiens) = molecular target: T1, OR2A7 (Homo sapiens) (UniProt Q96R45)
T1 sequence (whole entry): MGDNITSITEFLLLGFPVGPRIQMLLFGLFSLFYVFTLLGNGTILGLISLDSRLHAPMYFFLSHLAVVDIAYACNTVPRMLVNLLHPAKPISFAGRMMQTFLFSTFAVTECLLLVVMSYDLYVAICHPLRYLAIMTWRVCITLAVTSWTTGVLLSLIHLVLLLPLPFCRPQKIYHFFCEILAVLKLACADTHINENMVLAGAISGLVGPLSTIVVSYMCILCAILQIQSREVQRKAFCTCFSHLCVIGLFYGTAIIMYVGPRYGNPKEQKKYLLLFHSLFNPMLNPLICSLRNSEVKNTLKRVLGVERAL
Summary of the method: (§1)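 Assay methods differ from source to source, frequently being transient luciferase assays in mammalian cell lines. For each receptor–molecule pair, the label responsive (active) applies when the original authors judged the measured signal statistically different from baseline, and non-responsive (inactive) applies otherwise.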

OR2A12 (Homo sapiens) = molecular target: T2, OR2A12 (Homo sapiens) (UniProt Q8NGT7)
T2 sequence (whole entry): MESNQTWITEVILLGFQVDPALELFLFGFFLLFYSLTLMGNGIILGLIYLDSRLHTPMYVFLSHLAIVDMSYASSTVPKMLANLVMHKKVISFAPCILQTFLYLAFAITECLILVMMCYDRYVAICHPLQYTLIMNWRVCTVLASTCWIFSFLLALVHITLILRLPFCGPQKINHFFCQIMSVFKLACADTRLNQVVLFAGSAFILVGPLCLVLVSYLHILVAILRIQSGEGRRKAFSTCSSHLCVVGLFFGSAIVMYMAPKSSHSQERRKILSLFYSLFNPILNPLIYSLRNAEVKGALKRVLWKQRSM
Summary of the method: as §1

OR2A14 (Homo sapiens) = molecular target: T3, OR2A14 (Homo sapiens) (UniProt Q96R47)
T3 sequence (whole entry): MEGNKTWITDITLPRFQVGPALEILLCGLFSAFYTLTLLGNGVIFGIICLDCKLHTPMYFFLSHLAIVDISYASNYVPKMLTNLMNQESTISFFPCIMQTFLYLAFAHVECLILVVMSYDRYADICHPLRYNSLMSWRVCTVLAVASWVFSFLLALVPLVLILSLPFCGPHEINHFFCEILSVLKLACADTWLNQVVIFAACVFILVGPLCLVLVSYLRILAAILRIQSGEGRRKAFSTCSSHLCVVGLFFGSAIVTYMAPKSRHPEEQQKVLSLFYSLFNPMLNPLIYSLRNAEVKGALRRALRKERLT
Summary of the method: as §1

OR2A2 (Homo sapiens) = molecular target: T4, OR2A2 (Homo sapiens) (UniProt Q6IF42)
T4 sequence (whole entry): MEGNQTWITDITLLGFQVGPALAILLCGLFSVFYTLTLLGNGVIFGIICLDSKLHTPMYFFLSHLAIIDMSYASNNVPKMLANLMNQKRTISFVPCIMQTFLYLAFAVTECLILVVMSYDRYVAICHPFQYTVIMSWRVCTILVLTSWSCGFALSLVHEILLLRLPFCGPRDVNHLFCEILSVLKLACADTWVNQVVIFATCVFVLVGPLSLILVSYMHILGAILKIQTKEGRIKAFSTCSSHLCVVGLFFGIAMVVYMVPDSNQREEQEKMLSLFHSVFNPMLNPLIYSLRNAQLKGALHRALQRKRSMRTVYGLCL
Summary of the method: as §1

OR2A25 (Homo sapiens) = molecular target: T5, OR2A25 (Homo sapiens) (UniProt A4D2G3)
T5 sequence (whole entry): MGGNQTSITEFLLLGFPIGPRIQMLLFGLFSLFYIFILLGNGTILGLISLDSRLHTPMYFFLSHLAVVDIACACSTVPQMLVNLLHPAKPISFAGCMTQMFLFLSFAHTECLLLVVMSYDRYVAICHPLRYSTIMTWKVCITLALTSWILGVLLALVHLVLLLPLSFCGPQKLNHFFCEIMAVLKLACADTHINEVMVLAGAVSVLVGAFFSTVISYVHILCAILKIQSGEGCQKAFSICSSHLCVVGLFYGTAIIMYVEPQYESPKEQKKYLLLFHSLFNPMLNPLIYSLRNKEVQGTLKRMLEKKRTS
Summary of the method: as §1

OR2A4 (Homo sapiens) = molecular target: T6, OR2A4 (Homo sapiens) (UniProt O95047)
T6 sequence (whole entry): T1 sequence (whole entry) with T9R, C238R, F250V
Summary of the method: as §1

OR2A5 (Homo sapiens) = molecular target: T7, OR2A5 (Homo sapiens) (UniProt Q96R48)
T7 sequence (whole entry): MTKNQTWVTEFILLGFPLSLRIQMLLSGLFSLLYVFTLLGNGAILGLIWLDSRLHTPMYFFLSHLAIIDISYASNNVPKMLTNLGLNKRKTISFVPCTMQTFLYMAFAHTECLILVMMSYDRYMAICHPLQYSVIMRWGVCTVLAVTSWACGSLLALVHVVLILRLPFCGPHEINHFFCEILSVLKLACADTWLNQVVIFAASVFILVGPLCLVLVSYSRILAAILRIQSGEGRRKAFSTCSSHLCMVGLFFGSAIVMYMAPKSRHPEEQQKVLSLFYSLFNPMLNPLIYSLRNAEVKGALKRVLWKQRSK
Summary of the method: as §1

OR2AE1 (Homo sapiens) = molecular target: T8, OR2AE1 (Homo sapiens) (UniProt Q8NHA4)
T8 sequence (whole entry): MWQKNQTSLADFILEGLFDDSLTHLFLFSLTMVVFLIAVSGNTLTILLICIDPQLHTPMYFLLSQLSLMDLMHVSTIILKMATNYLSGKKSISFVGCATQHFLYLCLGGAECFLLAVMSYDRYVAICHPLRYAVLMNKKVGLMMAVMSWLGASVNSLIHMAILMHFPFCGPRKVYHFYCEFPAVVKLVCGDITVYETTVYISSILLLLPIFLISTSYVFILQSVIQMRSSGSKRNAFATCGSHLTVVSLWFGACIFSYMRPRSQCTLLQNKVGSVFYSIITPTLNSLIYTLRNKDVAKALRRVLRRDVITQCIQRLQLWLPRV
Summary of the method: as §1

OR2AG1 (Homo sapiens) = molecular target: T9, OR2AG1 (Homo sapiens) (UniProt Q9H205)
T9 sequence (whole entry): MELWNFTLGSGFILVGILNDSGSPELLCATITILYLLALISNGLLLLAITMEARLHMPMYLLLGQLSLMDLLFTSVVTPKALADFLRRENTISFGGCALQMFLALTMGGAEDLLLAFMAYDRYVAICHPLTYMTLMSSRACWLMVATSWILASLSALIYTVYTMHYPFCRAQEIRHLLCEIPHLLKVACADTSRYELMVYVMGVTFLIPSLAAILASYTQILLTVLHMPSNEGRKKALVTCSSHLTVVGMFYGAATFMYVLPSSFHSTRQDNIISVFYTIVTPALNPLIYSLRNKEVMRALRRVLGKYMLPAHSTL
Summary of the method: as §1

OR2AG2 (Homo sapiens) = molecular target: T10, OR2AG2 (Homo sapiens) (UniProt A6NM03)
T10 sequence (whole entry): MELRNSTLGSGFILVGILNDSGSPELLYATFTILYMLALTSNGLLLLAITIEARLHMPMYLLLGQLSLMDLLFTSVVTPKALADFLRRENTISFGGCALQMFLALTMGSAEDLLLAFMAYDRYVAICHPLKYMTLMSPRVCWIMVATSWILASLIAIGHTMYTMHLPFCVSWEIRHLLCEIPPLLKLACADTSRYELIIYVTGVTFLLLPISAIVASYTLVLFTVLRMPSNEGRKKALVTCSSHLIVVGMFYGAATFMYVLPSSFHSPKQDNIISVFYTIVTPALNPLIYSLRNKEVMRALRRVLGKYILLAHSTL
Summary of the method: as §1

OR2AJ1 (Homo sapiens) = molecular target: T11, OR2AJ1 (Homo sapiens) (UniProt Q8NGZ0)
T11 sequence (whole entry): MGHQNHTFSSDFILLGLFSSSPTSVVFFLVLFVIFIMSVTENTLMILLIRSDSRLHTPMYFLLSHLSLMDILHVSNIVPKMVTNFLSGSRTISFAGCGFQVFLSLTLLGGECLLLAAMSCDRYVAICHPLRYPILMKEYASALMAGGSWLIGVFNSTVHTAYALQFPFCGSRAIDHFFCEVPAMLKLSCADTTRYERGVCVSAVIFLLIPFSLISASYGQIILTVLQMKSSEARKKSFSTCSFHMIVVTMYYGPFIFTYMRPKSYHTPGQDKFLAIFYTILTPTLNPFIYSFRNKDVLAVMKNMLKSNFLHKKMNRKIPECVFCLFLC
Summary of the method: as §1

OR2AK2 (Homo sapiens) = molecular target: T12, OR2AK2 (Homo sapiens) (UniProt Q8NG84)
T12 sequence (whole entry): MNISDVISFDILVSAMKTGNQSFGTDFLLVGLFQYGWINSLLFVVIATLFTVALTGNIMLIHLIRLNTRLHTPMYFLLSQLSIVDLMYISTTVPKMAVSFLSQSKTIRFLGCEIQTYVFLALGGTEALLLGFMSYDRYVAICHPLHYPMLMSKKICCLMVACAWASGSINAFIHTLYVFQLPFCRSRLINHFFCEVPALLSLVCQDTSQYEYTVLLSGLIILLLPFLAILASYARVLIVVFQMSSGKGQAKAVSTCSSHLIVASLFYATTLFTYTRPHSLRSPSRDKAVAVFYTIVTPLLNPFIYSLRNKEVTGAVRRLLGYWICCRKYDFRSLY
Summary of the method: as §1

OR2AP1 (Homo sapiens) = molecular target: T13, OR2AP1 (Homo sapiens) (UniProt Q8NGE2)
T13 sequence (whole entry): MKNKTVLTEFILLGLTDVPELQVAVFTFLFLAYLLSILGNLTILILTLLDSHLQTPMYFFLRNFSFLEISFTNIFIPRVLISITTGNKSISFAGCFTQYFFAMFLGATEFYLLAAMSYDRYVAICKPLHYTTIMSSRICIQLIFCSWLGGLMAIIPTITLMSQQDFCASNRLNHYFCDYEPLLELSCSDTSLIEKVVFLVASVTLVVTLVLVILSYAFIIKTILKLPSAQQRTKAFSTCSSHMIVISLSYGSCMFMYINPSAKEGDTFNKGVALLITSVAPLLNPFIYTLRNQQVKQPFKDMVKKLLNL
Summary of the method: as §1

OR2AT4 (Homo sapiens) = molecular target: T14, OR2AT4 (Homo sapiens) (UniProt A6NND4)
T14 sequence (whole entry): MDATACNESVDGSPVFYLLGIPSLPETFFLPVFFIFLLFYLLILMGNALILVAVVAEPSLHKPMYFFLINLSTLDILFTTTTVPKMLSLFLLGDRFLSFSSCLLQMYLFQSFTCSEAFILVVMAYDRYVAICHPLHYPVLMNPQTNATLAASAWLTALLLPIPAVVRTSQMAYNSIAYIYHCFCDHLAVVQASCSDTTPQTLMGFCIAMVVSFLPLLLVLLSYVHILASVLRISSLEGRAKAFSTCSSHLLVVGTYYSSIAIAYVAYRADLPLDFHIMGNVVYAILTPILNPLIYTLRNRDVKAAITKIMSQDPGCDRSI
Summary of the method: as §1

OR2B11 (Homo sapiens) = molecular target: T15, OR2B11 (Homo sapiens) (UniProt Q5JQS5)
T15 sequence (whole entry): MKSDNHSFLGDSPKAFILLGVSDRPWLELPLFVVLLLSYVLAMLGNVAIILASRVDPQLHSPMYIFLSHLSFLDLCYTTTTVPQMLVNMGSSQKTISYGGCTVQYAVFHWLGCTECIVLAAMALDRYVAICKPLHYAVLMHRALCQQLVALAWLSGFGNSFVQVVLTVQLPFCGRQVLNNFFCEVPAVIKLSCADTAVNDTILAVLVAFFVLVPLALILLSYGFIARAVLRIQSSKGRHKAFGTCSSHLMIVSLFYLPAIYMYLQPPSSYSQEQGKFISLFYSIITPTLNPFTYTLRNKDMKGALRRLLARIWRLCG
Summary of the method: as §1

OR2B2 (Homo sapiens) = molecular target: T16, OR2B2 (Homo sapiens) (UniProt Q9GZK3)
T16 sequence (whole entry): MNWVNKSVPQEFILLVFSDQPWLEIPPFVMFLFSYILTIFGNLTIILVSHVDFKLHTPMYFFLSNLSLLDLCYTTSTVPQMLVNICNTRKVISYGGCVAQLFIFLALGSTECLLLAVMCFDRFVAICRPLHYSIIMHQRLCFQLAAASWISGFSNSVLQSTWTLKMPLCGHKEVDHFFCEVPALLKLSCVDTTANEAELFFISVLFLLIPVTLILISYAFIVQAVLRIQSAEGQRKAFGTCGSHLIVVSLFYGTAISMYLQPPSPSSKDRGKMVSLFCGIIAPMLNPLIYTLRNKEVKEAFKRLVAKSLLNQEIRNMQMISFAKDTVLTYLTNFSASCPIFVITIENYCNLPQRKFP
Summary of the method: as §1

Measured: odorant receptor agonist call

CCCCCCCCCCCCO
inactive: OR2A7 (Homo sapiens)

CC(=O)c1c(C)c([N+](=O)[O-])c(C(C)(C)C)c([N+](=O)[O-])c1C
inactive: OR2A12 (Homo sapiens) | OR2A14 (Homo sapiens) | OR2A2 (Homo sapiens) | OR2A25 (Homo sapiens) | OR2A4 (Homo sapiens) | OR2A5 (Homo sapiens) | OR2A7 (Homo sapiens) | OR2AE1 (Homo sapiens) | OR2AG1 (Homo sapiens) | OR2AG2 (Homo sapiens) | OR2AJ1 (Homo sapiens) | OR2AK2 (Homo sapiens) | OR2AP1 (Homo sapiens) | OR2AT4 (Homo sapiens) | OR2B11 (Homo sapiens) | OR2B2 (Homo sapiens)

CCCCCCCCCCCCCCCCCC(=O)OC
inactive: OR2A7 (Homo sapiens)

COc1ccc2[nH]cc(CCNC(C)=O)c2c1
inactive: OR2A7 (Homo sapiens)

CCCCOCC(C)O (stereo unspecified)
inactive: OR2A7 (Homo sapiens)

CCCCCCCCCCCCCCCCCC(=O)OCC
inactive: OR2A7 (Homo sapiens)
